Experimental findings from ChEMBL document CHEMBL1146537, “Diterpenoids from Tetraclinis articulata that inhibit various human leukocyte functions” (J Nat Prod, 2003) are described below.

Series [1] has as its system Neutrophil. As to the kind of experiment: Inhibition of cytochalasin B and fMLP-stimulated human neutrophil degranulation assessed as inhibition of elastase release at 10 uM preincubated for 5 mins measured after 20 mins. It is filed as functional. The procedure, abridged: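 Neutrophils (2.5×10^6/mL) preincubated 5 min with compound or vehicle, then cytochalasin B (10 μM) + fMLP (10 nM), 10 min, 37 °C. Supernatant after 1200g spin at 4 °C, 10 min, reacted with Boc-L-alanine p-nitrophenyl ester (200 μM) 20 min, 37 °C; p-nitrophenol read at 414 nm. Direct enzyme inhibition checked by 5 min compound preincubation with stimulated supernatant before substrate.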

The nature of series [2]: Cytotoxicity against human neutrophils up to 10 uM by MTT assay. It is filed as cell-based. The following applies: neutrophil.
For series [3], the system named is Neutrophil. As to the kind of experiment: Inhibition of TPA-induced chemiluminescence response in human neutrophils at 10 uM after 7 mins. It is filed as functional. Summed up: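 Neutrophils (2.5×10^6/mL) with luminol (40 μM), stimulated by TPA (1 μM); light output counted after 7 min, chosen as time of maximal production.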
The test system of series [4] is Neutrophil. As to the kind of experiment: Inhibition of cytochalasin B and fMLP-stimulated human neutrophil degranulation assessed as inhibition of myeloperoxidase release at 10 uM preincubated for 5 mins. The series is classed as functional. Summed up: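 Neutrophils (2.5×10^6 cells/mL) preincubated 5 min at 37 °C with compound in ethanol (ethanol alone for controls). Then stimulated 10 min at 37 °C with cytochalasin B (10 μM) plus fMLP (10 nM).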

Regarding `C=C[C@@]1(C)CC[C@H]2[C@](O)(CC[C@@H]3[C@]2(C)CCC[C@@]3(C)C=O)C1`, the inhibition (usually the percentage by which the read-out fell short of the control) at 10 µM came to 17.8% in the series with Neutrophil [1], 30.5% in the series on Neutrophil [3] and 47.8% in the series on Neutrophil [4]. The Activity result in series [2] was “Non-toxic”.

Consider `C=C[C@@]1(C)CC[C@H]2[C@](O)(CC[C@H]3[C@](C)(CO)CCC[C@@]32C)C1`, for which the results for the inhibition at 10 µM in the series with Neutrophil [1], in the series on Neutrophil [3] and with Neutrophil [4] were 24.1%, 1.8% and 46.7%, respectively. Moreover, the Activity entry in series [2] is on record as “Non-toxic”.

Turning to `C=C[C@@]1(C)CC[C@H]2[C@](O)(CC[C@H]3[C@](C)(COC(C)=O)CCC[C@@]32C)C1`, the values for the inhibition at 10 µM in the series on Neutrophil [1], in the series on Neutrophil [3] and in the series with Neutrophil [4] were 33.5%, 6.5% and 55.4%, respectively. For the same compound, in series [2], the Activity entry was “Non-toxic”.
